Test results reported in ChEMBL document CHEMBL1833914, “Smardaesidins A-G, isopimarane and 20-nor-isopimarane diterpenoids from Smardaea sp., a fungal endophyte of the moss Ceratodon purpureus” (J Nat Prod, 2011).
Blank lines part the entries; values can stand above or below the molecule they belong to. The source made the active and inactive calls. No cut-off for these calls is given here.

Experiments:
PC-3M = assay: Cytotoxicity against human PC3M cells at 10 uM after 72 hrs by Alamar blue assay; format: functional, cell-based
MCF7 [1] = assay: Cytotoxicity against human MCF7 cells at 10 uM after 72 hrs by Alamar blue assay; format: functional, cell-based
[2] = Cytotoxicity against human PC3M cells after 72 hrs by Alamar blue assay; format: functional, cell-based; conditions: PC-3M
SF-268 [3] = assay: Cytotoxicity against human SF268 cells after 72 hrs by Alamar blue assay; format: functional, cell-based; conditions: SF-268, 72 h
MDA-MB-231 [4] = assay: Cytotoxicity against human MDA-MB-231 cells after 72 hrs by Alamar blue assay; format: functional, cell-based; conditions: MDA-MB-231, 72 h
NCI-H460 [5] = assay: Cytotoxicity against human NCI-H460 cells after 72 hrs by Alamar blue assay; format: functional, cell-based; conditions: NCI-H460, 72 h
NCI-H460 [6] = assay: Cytotoxicity against human NCI-H460 cells at 10 uM after 72 hrs by Alamar blue assay; format: functional, cell-based
MCF7 [7] = assay: Cytotoxicity against human MCF7 cells after 72 hrs by Alamar blue assay; format: functional, cell-based; conditions: MCF7, 72 h
MDA-MB-231 [8] = assay: Cytotoxicity against human MDA-MB-231 cells at 10 uM after 72 hrs by Alamar blue assay; format: functional, cell-based
SF-268 [9] = assay: Cytotoxicity against human SF268 cells at 10 uM after 72 hrs by Alamar blue assay; format: functional, cell-based
MIA PaCa-2 = assay: Cytotoxicity against human MIAPaCa2 cells after 72 hrs by Alamar blue assay; format: functional, cell-based; conditions: MIA PaCa-2, 72 h
PC-3 = assay: Cytotoxicity against human PC3 cells after 72 hrs by Alamar blue assay; format: functional, cell-based; conditions: PC-3, 72 h
WI-38 = assay: Cytotoxicity against human WI38 cells after 72 hrs by Alamar blue assay; format: cell-based; conditions: WI-38, 72 h
MDA-MB-231 [10] = assay: Inhibition of human MDA-MB-231 cell migration after 40 hrs by wound-healing assay; format: functional, cell-based; conditions: MDA-MB-231, 40 h
Summary of the method: (§1)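 Wound-healing assay: MDA-MB-231 cells grown in DMEM/Ham's F-12 with 10% FBS and gentamicin (50 μg/mL) at 37 °C, 5% CO2. Cells seeded at 150 000/well and grown 24 h to >90% confluent monolayer. Monolayer scratched with toothpick, washed with PBS, fresh medium added, compound in DMSO added in duplicate, 40 h. LY294002 7.5 μM positive control. Wound area measured by ImageJ from three photos per well.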

MDA-MB-231 [11] = assay: Antiproliferative activity against human MDA-MB-231 cells after 72 hrs by Alamar blue assay; format: functional, cell-based; conditions: MDA-MB-231, 72 h
Summary of the method: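 alamarBlue proliferation/survival read-out in MDA-MB-231 after 72 h exposure. Reagent added to 10% final, 4 h incubation, fluorescence at ex 560/em 590 nm as percent of DMSO vehicle; IC50 and IC25 reported as mean ± error.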

MDA-MB-231 [12] = assay: Inhibition of human MDA-MB-231 cell migration at 2 uM after 40 hrs by wound-healing assay; format: functional, cell-based; summary of the method: as §1
MDA-MB-231 [13] = assay: Inhibition of human MDA-MB-231 cell migration at 5 uM after 40 hrs by wound-healing assay; format: functional, cell-based; summary of the method: as §1

Structure (SMILES): C=C[C@]1(C)C=C2C(=O)[C@@]3(OC(C)=O)OC(=O)[C@@]4(CCCC(C)(C)[C@H]34)[C@@]2(O)CC1
- Activity (PC-3M): Active
- Activity (MCF7 [1]): Active
- IC50 [2]: 2700 nM
- IC50 (SF-268 [3]): 4900 nM
- IC50 (MDA-MB-231 [4]): 2500 nM
- IC50 (NCI-H460 [5]): 2800 nM
- Activity (NCI-H460 [6]): Active
- IC50 (MCF7 [7]): 2000 nM
- Activity (MDA-MB-231 [8]): Active
- Activity (SF-268 [9]): Active

Structure (SMILES): COc1cccc2c1C(=O)c1c(O)c3c(c(O)c1C2=O)C[C@@](O)(C(=O)CO)C[C@@H]3O[C@H]1C[C@H](N)[C@H](O)[C@H](C)O1 [DOXORUBICIN]
- IC50 (MIA PaCa-2): 300 nM
- IC50 (PC-3): 300 nM
- IC50 (SF-268 [3]): 600 nM
- IC50 (MDA-MB-231 [4]): 500 nM
- IC50 (WI-38): 800 nM
- IC50 (NCI-H460 [5]): 300 nM
- IC50 (MCF7 [7]): 400 nM

- IC50 (MDA-MB-231 [10]): 1500 nM
- IC50 (MDA-MB-231 [11]): 3000 nM
Structure (SMILES): C=C[C@]1(C)C=C2C(=O)[C@@]3(O)OC(=O)[C@@]4(CCCC(C)(C)[C@H]34)[C@@]2(O)CC1 [SPHAEROPSIDIN A]
- IC50 (MIA PaCa-2): 2000 nM
- IC25 (MDA-MB-231 [11]): 1500 nM
- Activity (PC-3M): Active
- Activity (MCF7 [1]): Active
- IC50 (PC-3): 2500 nM
- IC50 [2]: 2400 nM
- IC50 (SF-268 [3]): 2100 nM
- IC50 (MDA-MB-231 [4]): 1400 nM
- IC50 (WI-38): 3700 nM
- inhibition (MDA-MB-231 [12]): Active
- IC50 (NCI-H460 [5]): 1900 nM
- Activity (NCI-H460 [6]): Active
- IC50 (MCF7 [7]): 3000 nM
- Activity (MDA-MB-231 [8]): Active
- Activity (SF-268 [9]): Active

- IC50 (MDA-MB-231 [10]): 4800 nM
- IC50 (MDA-MB-231 [11]): > 5000 nM
Structure (SMILES): C=C[C@]1(C)C=C2C(=O)[C@@]3(O)OC(=O)[C@@]4(CCCC(C)(C)[C@H]34)[C@@]2(O)[C@H](O)C1 [SPHAEROPSIDIN D]
- inhibition (MDA-MB-231 [13]): Active
- IC50 (MIA PaCa-2): 9000 nM
- IC25 (MDA-MB-231 [11]): > 5000 nM
- Activity (PC-3M): Active
- Activity (MCF7 [1]): Active
- IC50 (PC-3): 9600 nM
- IC50 [2]: > 10000 nM
- IC50 (SF-268 [3]): 7500 nM
- IC50 (MDA-MB-231 [4]): 3700 nM
- IC50 (WI-38): > 10000 nM
- IC50 (NCI-H460 [5]): > 10000 nM
- Activity (NCI-H460 [6]): Active
- IC50 (MCF7 [7]): > 10000 nM
- Activity (MDA-MB-231 [8]): Active
- Activity (SF-268 [9]): Active
